Results published in ChEMBL document CHEMBL1132994, “Synthesis and anticonvulsant and neurotoxic properties of substituted N-phenyl derivatives of the phthalimide pharmacophore” (J Med Chem, 2000).
Calls of active or inactive are those of the source.

Legend:
[1] = tested on: Mus musculus; test: Anticonvulsant activity in mice through seizures induced by maximal electroshock (MES) tests after ip administration at a concentration of 300 mg/kg after 4 hours; Inactive; type: functional, organism-based; parameters: dose 300 mg/kg
[2] = tested on: Mus musculus; test: Neurotoxicity determined by rotarod test after intraperitoneal administration at a concentration of 300 mg/kg after 4 hours; Inactive; type: functional, organism-based; parameters: dose 300 mg/kg
[3] = tested on: Mus musculus; test: Anticonvulsant activity in mice through seizures induced by maximal electroshock (MES) tests after ip administration at a concentration of 100 mg/kg after 30 min; active; type: functional, organism-based; parameters: dose 100 mg/kg
[4] = tested on: Mus musculus; test: Anticonvulsant activity in mice through seizures induced by sc pentylenetetrazole (intraperitoneal administration at a concentration of 300 mg/kg after 30 min; Inactive; type: functional, organism-based; parameters: dose 300 mg/kg
[5] = tested on: Mus musculus; test: Anticonvulsant activity in mice through seizures induced by sc pentylenetetrazole (intraperitoneal administration at a concentration of 300 mg/kg after 4 hours; Inactive; type: functional, organism-based; parameters: dose 300 mg/kg
[6] = tested on: Mus musculus; test: Neurotoxicity by rotarod test after intraperitoneal administration at a concentration of 300 mg/kg after 30 minutes; Inactive; type: functional, organism-based; parameters: dose 300 mg/kg
[7] = tested on: Mus musculus; test: Anticonvulsant activity in mice through seizures induced by subcutaneous pentylenetetrazole (scPTZ) tests after ip administration at a concentration of 300 mg/kg after 4 hours; Inactive; type: functional, organism-based; parameters: dose 300 mg/kg
[8] = tested on: Mus musculus; test: Anticonvulsant activity in mice through seizures induced by maximal electroshock (MES) tests after ip administration at a concentration of 100 mg/kg after 30 min; Active; type: functional, organism-based; parameters: dose 100 mg/kg
[9] = tested on: Mus musculus; test: Anticonvulsant activity in mice through seizures induced by maximal electroshock (MES) tests after ip administration at a concentration of 100 mg/kg after 30 min; Inactive; type: functional, organism-based; parameters: dose 100 mg/kg
[10] = tested on: Mus musculus; test: Anticonvulsant activity in mice through seizures induced by subcutaneous pentylenetetrazole (scPTZ) tests after ip administration at a concentration of 300 mg/kg after 30 min; Inactive; type: functional, organism-based; parameters: dose 300 mg/kg
[11] = tested on: Mus musculus; test: Anticonvulsant activity in mice through seizures induced by maximal electroshock (MES) tests after ip administration at a concentration of 300 mg/kg after 4 hours; Active; type: functional, organism-based; parameters: dose 300 mg/kg
[12] = tested on: Mus musculus; test: Anticonvulsant activity in mice through seizures induced by maximal electroshock (MES) tests after ipb administration at a concentration of 300 mg/kg after 4 hours.; Inactive; type: functional, organism-based; parameters: dose 300 mg/kg
[13] = tested on: Rattus norvegicus; test: Anticonvulsant activity was measured in rats through seizures induced by maximal electroshock (MES) tests by oral administration of drug after 2 hours.; type: functional
Outline: (§1)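 Rats given a single oral dose of 30 or 50 mg/kg, depending on compound; MES protection scored at 15, 30, 60, 120 and 240 min. Activity graded by fraction of animals protected (0-25%, 25-50%, 50-75%, 75-100%); neurotoxicity monitored at the same time points.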

[14] = tested on: Rattus norvegicus; test: Effective dose required to assure anticonvulsant protection in 50% of rats dosed orally by MES test.; type: functional; details: po
Outline: (§2)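 Rats dosed orally; ED50 is the dose giving anticonvulsant protection in 50% of animals in the MES or scPtz test. TD50 is the minimal neurotoxic dose in 50% of animals. Time to peak effect was also determined.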

[15] = tested on: Rattus norvegicus; test: Anticonvulsant activity was measured in rats through seizures induced by maximal electroshock (MES) tests by oral administration of drug after 4 hours.; type: functional; outline: as §1
[16] = tested on: Rattus norvegicus; test: Anticonvulsant activity was measured in rats through seizures induced by maximal electroshock (MES) tests by oral administration of drug after 1 hour.; type: functional; outline: as §1
[17] = tested on: Rattus norvegicus; test: Anticonvulsant activity was measured in rats through seizures induced by maximal electroshock (MES) tests by oral administration of drug after 15 minutes.; type: functional; outline: as §1
[18] = tested on: Rattus norvegicus; test: (§3) Toxicity screening in rats dosed orally with the compound; No toxicity; type: organism-based; details: in vivo, po
[19] = tested on: Rattus norvegicus; test: Effective dose required to assure anticonvulsant protection in 50% of rats dosed orally by scPTZ test.; type: functional; details: po; outline: as §2
[20] = dose eliciting minimal neurological toxicity in 50% of animals.; type: organism-based; details: rat, in vivo
[21] = tested on: Rattus norvegicus; test: Anticonvulsant activity was measured in rats through seizures induced by maximal electroshock (MES) tests by oral administration of drug after 30 minutes.; type: functional; outline: as §1
[22] = tested on: Mus musculus; test: Anticonvulsant activity in mice through seizures induced by maximal electroshock (MES) tests after ip administration at a concentration of 300 mg/kg after 4 hour; Active; type: functional, organism-based; parameters: dose 300 mg/kg
[23] = tested on: Mus musculus; test: Neurotoxicity by rotarod test after ip administration at a concentration of 300 mg/kg after 30 minutes; Active; type: functional, organism-based; parameters: dose 300 mg/kg
[24] = tested on: Rattus norvegicus; test: Anticonvulsant activity was measured in rats through seizures induced by maximal electroshock (MES) tests by oral administration of drug at a concentration of 30 mg/kg after 2 hours.; type: functional; outline: as §1
[25] = tested on: Rattus norvegicus; test: Anticonvulsant activity in rats through seizures induced by maximal electroshock (MES) tests by oral administration of drug at a concentration of 30 mg/kg after 15 minutes; No activity; type: functional, organism-based; parameters: dose 30 mg/kg; outline: as §1
[26] = tested on: Rattus norvegicus; test: Anticonvulsant activity in rats through seizures induced by maximal electroshock (MES) tests after oral administration at a concentration of 30 mg/kg after 1 hour.; type: functional; outline: as §1
[27] = tested on: Mus musculus; test: Anticonvulsant activity in mice through seizures induced by subcutaneous pentylenetetrazole (scPTZ) test after ip administration at a concentration of 300 mg/kg after 30 min; Inactive; type: functional, organism-based; parameters: dose 300 mg/kg
[28] = tested on: Rattus norvegicus; test: as §3; type: functional, organism-based
Outline: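 Rats given a single oral dose of 30 or 50 mg/kg, depending on compound. Minimal neurotoxicity was scored at 15, 30, 60, 120 and 240 min after dosing, alongside the MES test. Scores are graded by the percentage of animals affected.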

[29] = tested on: Rattus norvegicus; test: Anticonvulsant activity in rats through seizures induced by maximal electroshock (MES) tests by oral administration of drug at a concentration of 30 mg/kg after 30 minutes; type: functional; outline: as §1
[30] = tested on: Mus musculus; test: Anticonvulsant activity in mice through seizures induced by subcutaneous pentylenetetrazole (scPTZ) tests after ip administration at a concentration of 300 mg/kg after 30 min; active; type: functional, organism-based; parameters: dose 300 mg/kg
[31] = tested on: Mus musculus; test: Anticonvulsant activity in mice through seizures induced by sc pentylenetetrazole (intraperitoneal administration at a concentration of 300 mg/kg after 4 hours; active; type: functional, organism-based; parameters: dose 300 mg/kg

Cc1c(N)cccc1N1C(=O)CCC1=O
active: Activity [3]
inactive: Activity [1] | Activity [2] | Activity [4] | Activity [5] | Activity [6]

Cc1ccc(N)cc1N1C(=O)c2ccccc2C1=O
inactive: Activity [1] | Activity [7] | Activity [2] | Activity [4] | Activity [6]
active: Activity [8]

O=C1c2ccccc2C(=O)N1c1ccc([N+](=O)[O-])cc1
inactive: Activity [1] | Activity [2] | Activity [4] | Activity [5] | Activity [9] | Activity [6]

Cc1cc([N+](=O)[O-])ccc1N1C(=O)c2ccccc2C1=O
inactive: Activity [2] | Activity [10] | Activity [5] | Activity [9] | Activity [6]
active: Activity [11]

O=C1c2ccccc2C(=O)N1c1ccc([N+](=O)[O-])cc1Cl
inactive: Activity [2] | Activity [10] | Activity [5] | Activity [12] | Activity [9] | Activity [6]

Cc1c(N)cccc1N1C(=O)c2ccccc2C1=O
> 200 mg/kg: ED50 [19]
8 mg/kg: ED50 [14]
No toxicity: Toxicity [18]
> 400 mg/kg: TD50 [20]
inactive: Activity [2] | Activity [10] | Activity [5] | Activity [6]
100%: Activity in animals [13] | Activity in animals [15] | Activity in animals [16] | Activity in animals [17] | Activity in animals [21]
active: Activity [8] | Activity [11]

Cc1cccc([N+](=O)[O-])c1N1C(=O)c2ccccc2C1=O
inactive: Activity [7] | Activity [2] | Activity [4] | Activity [9] | Activity [6]
active: Activity [22]

Cc1c(C(=O)O)cccc1N1C(=O)c2ccccc2C1=O
inactive: Activity [1] | Activity [7] | Activity [2] | Activity [10] | Activity [9] | Activity [6]

Nc1ccc(N2C(=O)c3ccccc3C2=O)cc1
75%: Activity in animals [26]
inactive: Activity [1] | Activity [7] | Activity [2] | Activity in animals [25] No activity | Activity [27] | Toxicity [28] Not toxic
50%: Activity in animals [24]
active: Activity [23] | Activity [8]
25%: Activity in animals [15] | Activity in animals [29]

COc1ccc(N2C(=O)c3ccccc3C2=O)c(C)c1
active: Activity [30] | Activity [31] | Activity [3]
inactive: Activity [1] | Activity [2] | Activity [6]
